Screening results (PubChem)
This is a sample that favours compounds with a hit; in the whole collection about 1.5% have one here.
C2C12 statin – suppressors of statin myotoxicity in C2C12 myotubes, primary screen, cell-based, single point, plate reader | hit rate 0.78% among 330,000 | C2C12 myotubes + simvastatin, ATP luminescence, 48 h; scaled: DMSO 0, geranylgeraniol control 100 | rescue of ATP level, % at 7.49 µM;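 active means mean ATP rescue above about 67%, or every replicate alone reaching that limit, limit read from the data, passing the limit was not always enough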;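 further: myotubes were challenged with 10 µM simvastatin during compound exposure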
SUMO Mot1 rescue – yeast Mot1-301 growth rescue at high temperature, primary screen, SUMOylation pathway inhibitor project, S. cerevisiae, ATP luminescence, 38.5C; S. cerevisiae Mot1-301 growth rescue; percent above DMSO median, 100 means doubled; growth rescue, % at 18.8 µM; hit rate 1% among 320,000; AID 2716, 2010;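 active means every valid replicate shows activation above 250% relative to neutral control wells; inactive means the rest, any valid replicate at or below 250%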;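 further: OY570 slx delta 5 strain wells were the positive control but not used for scaling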
Cneo AK release – Cryptococcus neoformans cell lysis inducers, primary screen, AK release luminescence, single concentration | C. neoformans lysis, adenylate kinase release luminescence, 4 h; normalised: neutral wells 0, clomiphene wells 100 | lysis activity, % at 15 µM | hit rate 0.2% among 360,000;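 active means mean lysis activity across replicates of at least 80%, whatever share of replicates individually reach that level; inactive means mean lysis activity below 80%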
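Material: C. neoformans cells | Amount: Yeast cell density of 5 × 10^6 cells/mL | Medium: Fresh YPD growth medium | Dosing: Single dose | Times: Static 4 h at 37 °C with compound, 1 h detection | Detection: AK luminescence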
Numbers without * were called inactive; i = inactive; . = not tested or not shown.

SMILES	C2C12 statin	SUMO Mot1 rescue	Cneo AK release
CCCNC(=O)N1[C@@H]2CN(C(=O)c3cccnc3)c3ccccc3[C@@H]2[C@@H]1CO	-3	.	6
CC1CSc2nc3sc4c(c3c(=O)n21)CCCC4 (centres undefined)	141*	2	-9
Cc1cc(C)cc(N(C(=O)c2csnn2)C(C(=O)NC2CCCCC2)c2ccccn2)c1 (centres undefined)	9	4	0
C[C@@H]1CN([C@@H](C)CO)C(=O)c2cc(-c3ccncc3)cnc2O[C@H]1CN(C)C(=O)Nc1ccc2c(c1)OCO2	2	.	48
Cc1cc(NC(=O)COC(=O)C2CCN(C(=O)c3ccc(Cl)cc3)CC2)no1	111*	15	0
COCCOc1cc(-n2cccc2)c(Cl)cc1Cl	11	1	2
O=C(O)CSC1CC(=O)N(c2cccc(Cl)c2)C1=O (centres undefined)	7	-1	1
O=C(NCc1ccccn1)Nc1ccccc1	10	.	-3
O=C(C[C@H]1C[C@@H]2c3cc(NC(=O)CC4CC4)ccc3O[C@@H]2[C@@H](CO)O1)NCc1ccccc1F	-1	.	13
CC(=O)Cc1cc(O)c2ccccc2c1OC(=O)c1ccc(Br)cc1	88*	2	.
COc1ccc(COC(=O)C2=C(C)NC(=O)NC2c2cc(OC)ccc2OC)cc1 (centres undefined)	12	-16	-7
COCC(=O)Nc1ccc2c(c1)[C@H]1C[C@H](CC(=O)NCc3ccncc3)O[C@H](CO)[C@H]1O2	4	.	-3
C=CCOC(=O)[C@H]1[C@@H]2C(=O)O[C@@H](c3ccccc3)[C@@H](c3ccccc3)N2[C@@H](c2ccc(OCCOC(=O)[C@H]3C[C@H]4C(=O)N[C@@H](Cc5ccccc5)C(=O)N4[C@H]3c3ccc(O)cc3)cc2)[C@]12C(=O)Nc1ccc(I)cc12	.	.	1
O=C(C[C@H]1CC[C@H](NC(=O)NC2CCCC2)[C@@H](CO)O1)NCc1ccc(F)cc1	5	.	2
O=C(NCc1ccco1)C(c1ccccc1)N(C(=O)Cc1cccs1)c1ccccc1 (centres undefined)	125*	-1	1
CC(=Nc1ccccc1)C1=C(O)CCCC1=O	.	-9	8
O=C(C[C@@H]1C[C@H]2c3cc(NC(=O)Nc4ccccc4F)ccc3O[C@H]2[C@H](CO)O1)NCc1cc(F)ccc1F	9	.	1
O=C(O)CSC1CC(=O)N(c2ccc(Cl)c(Cl)c2)C1=O (centres undefined)	138*	850	-4
C[C@H]1CN([C@@H](C)CO)C(=O)c2cccc(NC(=O)Nc3ccccc3)c2O[C@@H]1CN(C)CC1CCCCC1	50	.	3
O=C(Cc1ccccc1)NNC(=S)Nc1ccc(Cl)cc1	.	0	-4
COc1ccccc1-c1ccc([C@@H]2[C@@H](CO)N3CCCCN(C(=O)NC4CCCC4)C[C@H]23)cc1	-3	.	0
CCC(=O)Nc1ccc2c(c1)C(=O)N(C)[C@@H]1CC[C@H](CC(=O)NCCc3ccccc3)O[C@H]1CO2	-2	.	0
c1csc(-c2ccc3ccccc3n2)c1	.	0	-1
COCC#Cc1ccc2c(c1)O[C@H](CN(C)CC1CCOCC1)[C@@H](C)CN([C@@H](C)CO)S2(=O)=O	-33	.	-1
Cc1ccc(OCC(=O)O)c(-n2nc3ccccc3n2)c1	7	340*	-1
SMILES	C2C12 statin	SUMO Mot1 rescue	Cneo AK release
C[C@@H]1CN([C@H](C)CO)C(=O)c2cc(C#C[C@@H](C)O)cnc2O[C@H]1CN(C)C(=O)c1ccccc1F	-2	.	-2
C[C@H](CO)N1C[C@H](C)[C@H](CN(C)C(=O)C2CCOCC2)Oc2ncc(Br)cc2C1=O	-12	.	-1
COc1cccc(-c2ccc3c(c2)[C@@H]2[C@@H](CCN2C(=O)C2CCOCC2)[C@@H](CO)N3)c1	16	.	-8
O=C(O)/C(=C\c1cn(-c2ccccc2)nc1-c1cccnc1)NC(=O)c1ccccc1	0	1	2
CC(C)C12CN3CC(C(C)C)(CN(C1)C31C(=O)Nc3ccccc31)C2=O (centres undefined)	90*	-3	2
Cc1noc(C)c1NC(=O)Nc1cccc2c1O[C@@H](CN(C)C(=O)NC(C)C)[C@H](C)CN([C@H](C)CO)C2=O	6	.	-2
CC1=Nn2c(nc3sc4c(c3c2=O)CCCC4)SC1	.	3	.
O=C(/C=C/N1CCOCC1)c1cc2ccccc2o1	.	-1	.
Cc1ccc(S(=O)(=O)N(C)C[C@H]2OCCCC[C@H](C)Oc3ccc(NS(=O)(=O)c4cn(C)cn4)cc3C(=O)N([C@H](C)CO)C[C@H]2C)cc1	.	.	42
COc1ccc(NC(=O)Nc2ccc3c(c2)C(=O)N([C@@H](C)CO)C[C@@H](C)[C@@H](CN(C)C(=O)Cc2ccccc2)OCCCC[C@H](C)O3)cc1	.	.	0
CC(C)NC(=O)Nc1ccc2c(c1)CC(=O)N([C@@H](C)CO)C[C@@H](C)[C@@H](CN(C)Cc1ccc(Oc3ccccc3)cc1)O2	-95	.	109*
Cc1noc(C)c1S(=O)(=O)N(C)C[C@@H]1OCCCC[C@H](C)Oc2ccc(NC(=O)NC(C)C)cc2C(=O)N([C@H](C)CO)C[C@H]1C	.	.	41
CN(C)Cc1cn(CC[C@H]2CC[C@@H](NS(=O)(=O)c3ccccc3)[C@@H](CO)O2)nn1	1	.	2
CN1C[C@@H]2[C@H](c3ccccc31)[C@H](CO)N2Cc1ccccc1F	36	.	-6
Cc1ccc(NC(=O)CSCC(=O)Nc2ccc(N3CCOCC3)c(Cl)c2)cc1	121*	15	-5
COC(=O)c1cn(CC(=O)N2C(C)CCCC2C)c2ccccc12 (centres undefined)	105*	9	0
Cc1ccc(CC(=O)c2ccc(Cl)cc2)cc1	133*	45	3
CNC(=O)C[C@H]1CC[C@H]2[C@H](COc3ccc(NC(=O)Nc4ccccc4)cc3C(=O)N2C)O1	14	.	94*
O=C(NC1CCCCC1)C(c1cccs1)N(C(=O)c1ccccn1)c1ccccc1 (centres undefined)	.	1	2
Cc1ccc(N(C(=O)Cn2nnc3ccccc32)C(C(=O)NCc2ccco2)c2ccc(C)o2)cc1 (centres undefined)	130*	.	1
O=C(N[C@@H]1CC[C@H](CCn2cc(-c3ccc(F)cc3)nn2)O[C@@H]1CO)c1cnccn1	-7	.	-3
CCCC(=O)N(Cc1cc2ccccc2[nH]c1=O)c1ccccc1OC	13	-6	0
Cc1noc(C)c1S(=O)(=O)Nc1ccc2c(c1)CC(=O)N([C@@H](C)CO)C[C@@H](C)[C@@H](CN(C)S(C)(=O)=O)O2	11	.	38
CCC(=O)N1CCc2cc(S(=O)(=O)CCC(=O)N3CCN(c4ccccc4)CC3)ccc21	-19	2	-2
